# Measured values pooled from the literature.
# Each line is one published result; the experiments were not run side by side.
# Target: Serine/threonine-protein kinase Nek1 (NEK1, Homo sapiens, UniProt Q96PY6)
# Sequence (Q96PY6 1-1258, as in one of the studies): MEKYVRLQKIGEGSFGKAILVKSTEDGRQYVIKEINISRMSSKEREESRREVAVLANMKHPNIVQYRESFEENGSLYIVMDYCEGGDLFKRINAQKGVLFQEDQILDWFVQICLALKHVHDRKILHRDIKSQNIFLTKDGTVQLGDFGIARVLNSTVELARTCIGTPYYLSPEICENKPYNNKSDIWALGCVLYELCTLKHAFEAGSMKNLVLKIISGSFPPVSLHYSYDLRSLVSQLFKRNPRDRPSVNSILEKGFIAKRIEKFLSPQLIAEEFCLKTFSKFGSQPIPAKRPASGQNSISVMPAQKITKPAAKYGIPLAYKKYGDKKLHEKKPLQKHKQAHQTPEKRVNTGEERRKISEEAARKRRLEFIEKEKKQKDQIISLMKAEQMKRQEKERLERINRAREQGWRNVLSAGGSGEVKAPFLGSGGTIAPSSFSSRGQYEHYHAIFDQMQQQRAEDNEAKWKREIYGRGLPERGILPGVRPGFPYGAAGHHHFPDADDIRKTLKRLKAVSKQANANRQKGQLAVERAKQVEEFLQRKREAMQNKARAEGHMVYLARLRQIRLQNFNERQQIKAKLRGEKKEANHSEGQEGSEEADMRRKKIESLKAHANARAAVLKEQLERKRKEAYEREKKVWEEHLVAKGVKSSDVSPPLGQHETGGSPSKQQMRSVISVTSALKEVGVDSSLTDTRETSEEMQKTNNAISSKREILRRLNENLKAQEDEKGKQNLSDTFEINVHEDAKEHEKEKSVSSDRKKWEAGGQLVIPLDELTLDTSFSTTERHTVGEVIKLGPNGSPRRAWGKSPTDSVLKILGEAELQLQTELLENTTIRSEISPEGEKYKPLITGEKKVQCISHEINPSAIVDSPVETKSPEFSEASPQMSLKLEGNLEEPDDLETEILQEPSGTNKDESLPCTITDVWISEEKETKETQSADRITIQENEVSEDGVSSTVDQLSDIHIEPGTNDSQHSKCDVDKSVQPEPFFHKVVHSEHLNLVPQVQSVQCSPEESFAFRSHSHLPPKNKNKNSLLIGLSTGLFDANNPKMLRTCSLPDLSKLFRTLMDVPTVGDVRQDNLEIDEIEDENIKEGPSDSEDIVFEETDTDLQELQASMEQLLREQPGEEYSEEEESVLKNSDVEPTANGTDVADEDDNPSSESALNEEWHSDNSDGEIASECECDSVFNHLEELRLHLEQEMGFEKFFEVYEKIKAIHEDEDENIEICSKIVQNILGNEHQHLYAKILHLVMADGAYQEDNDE
Compound,test,setting,measurement,result
CC#CC(=O)N1CCC[C@H]1c1nc(-c2ccc(C(=O)Nc3ccccn3)cc2)c2c(N)nccn12,"enzyme activity, inhibitor",1 µM,inhibition,8%
COc1ccc2[nH]c3c4[nH]c5ccc(OC)cc5c4c4c(c3c2c1)C(=O)NC4=O,binding,1 µM,remaining binding,100%
Cc1cc(O)c(-c2ccc([C@@H](C)CN(C)C)cc2)c2c1[nH]c(=O)c1sccc12,"enzyme activity, inhibitor",0.1 µM,inhibition,-3.68%
C#Cc1cc(-c2cc(Nc3nc(N[C@@H](C)c4ccc(F)cn4)ncc3Cl)n[nH]2)ccc1C=O,"enzyme activity, inhibitor",0.2 µM,inhibition,70.2%
CCCCC(=O)Nc1ccc(-c2ccc3ncn(CCC)c(=O)c3c2)cn1,"binding, competition with immobilised ligand",0.5 µM,remaining binding,95%
CO[C@@H]1[C@H](N(C)C(=O)c2ccccc2)C[C@H]2O[C@]1(C)n1c3ccccc3c3c4c(c5c6ccccc6n2c5c31)C(=O)NC4,"enzyme activity, inhibitor",1 µM,inhibition,0%
C[C@H]1CC[C@H](n2c3cnccc3c3cnc(Nc4ccc5c(n4)CCN(C(=O)CO)C5)nc32)CC1,cell-free assay,1 µM,remaining signal,85%
COc1ccc2oc(-c3ccc4nc(N)oc4c3)c/c(=N\c3ccccc3NC(=O)CCN)c2c1,binding,1 µM,remaining binding,108%
C1=C/COCc2cc(ccc2OCCN2CCCC2)Nc2nccc(n2)-c2cccc(c2)COC/1,binding,0.1 µM,remaining binding,98%
